This passage reports yeast fitness results from the RNAGym collection of RNA variant scans (doi:10.1126/science.aae0568).

Variants at the floor of the assay were thinned out. Bounds are passed on as bounds.

To fix the notation:
B1: tRNA (parent)
chain: GUUCCGUUGGCGUAAUGGUAACGCGUCUCCCUCCUAAGGAGAAGACUGCGGGUUCGAGUCCCGUACGGAACG

The variants in this data set derive from B1. Briefly: yeast fitness relative to wild type (ratio to wild type); higher = fitter; tRNA-Arg(CCU), competitive growth, 37 C, YPD. An outline of the steps:
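Variants of the tRNA-Arg(CCU) gene, chemically synthesised with a 3% per-site mutation rate at 69 sites, were placed at the native genomic locus in Saccharomyces cerevisiae. The pooled strains were competed in YPD at 37°C for 24 hours in six parallel replicates. Gene amplicons from the start population and from each end population were read by 100-nucleotide paired-end sequencing. Darwinian fitness relative to wild type came from changes in genotype frequencies; genotypes needed ≥ 100 starting reads, and estimates < 0.5 were set to 0.5.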
Consider C22U U32C, for which the yeast fitness came out at 0.902.

For the variant C24A C31U U53A, the yeast fitness amounted to 0.786.

Turning to C22U C24G C30G, the yeast fitness is at most 0.5.

G23U C24G C27U: the yeast fitness is at most 0.5.

For the variant G23U G63C, the yeast fitness turned out to be 0.623. The result for C24G A37C C49U reads at most 0.5; that for C22U C24U C27U C31U C62U, at most 0.5. In the case of G23A C55U A57C G58A, the yeast fitness was at most 0.5. The result for G23C G39C reads 0.53. The result for C22U G23C G52C reads at most 0.5; that for C24A U26G C30G A43U C62U, 0.549. The result for G23C A42G A69G A70C reads at most 0.5; that for C22U C29G A36U G41C A45C C49U U54C C61U, at most 0.5; that for G23A C31G G52A, at most 0.5. For G23A A43C U59A, the yeast fitness is 0.639. Regarding C22U A40C A70U, the yeast fitness stood at 0.545.

Regarding G23U C49G A70U, the yeast fitness is at most 0.5. The result for G23C C31A A36U reads at most 0.5. The result for G23C A37U C46G reads at most 0.5; that for G23C C27G A45G G52A, 0.57.

On to C24G A57C C61U, for which the yeast fitness is at most 0.5. Take C24G C30G C34G A70G: the yeast fitness is at most 0.5. The result for C24A C33G A40C C55U reads 0.888. The result for C22U C33G A42C C49G G58C C62G reads at most 0.5. Regarding C24G G58C G68A, the yeast fitness was at most 0.5. The result for G23A C30U C33A A43G G48C A57G reads at most 0.5; that for G23A G51A C61A C66A, 0.545. The result for C24G C49G G68U reads at most 0.5. Turning to G23A C30U U35C G67U A69C, the yeast fitness is at most 0.5. With C24G C33G G50U U59C, the yeast fitness was at most 0.5. Turning to C24A C29G A45G, the yeast fitness was at most 0.5. The result for C22U U28C U54A A69U reads at most 0.5; that for C22U C46A G58C C66U, at most 0.5.

With C24A A57U, the yeast fitness is 0.681. The result for C24G A36U A37C A65C reads at most 0.5. G23C G50A: the yeast fitness came to 0.726.

With C24G A65U G67C, the yeast fitness was at most 0.5. The result for G23C C55G reads at most 0.5; that for G23A C34A, 0.523. G23A A40G A45C: the yeast fitness was at most 0.5. The result for C22U A42U C49G reads at most 0.5; that for C22U C49U, 0.816. The result for C24G C30G C62U G68C reads at most 0.5; that for C24A U32C C62U, at most 0.5; that for C22U C24G U47C C61A, at most 0.5. The result for G23A G25A C31U reads 0.652; that for G23A C30U U35C G48C U59A C66U, 0.526. On to C22U C30U A57G, for which the yeast fitness is at most 0.5. The result for C22U U54A C55U reads 0.776. The result for C24G C60A reads 0.576; that for C22U G25A U26G C62U A65U, 0.51. The result for C24G A40U reads 0.542; that for G23C C30A U64C, at most 0.5.

Take C24G C55G C66U: the yeast fitness was at most 0.5. The result for C24G G41C G68C reads 0.592; that for G23C C33U A57U G67A, 0.512. Take C24A A42C U64C: the yeast fitness is at most 0.5.

C22U G52A C61U: the yeast fitness is at most 0.5.

As for C22U C31G U64A C66A, the yeast fitness is at most 0.5. The result for C24A C29A G44A C46G G50A A65U reads 0.556; that for C22U C30G C61U A65C C66U, at most 0.5; that for C24A C29G U54A, 0.568. The result for C24G A37G U59A C62A G67A reads at most 0.5; that for C24G C49G G67A A69C, 0.521.

C22U G38C C46U C66G: the yeast fitness is at most 0.5. The result for C22G U64G reads 0.8. The result for G23U U32A U53A C55G reads at most 0.5; that for G23C C49A U59C A69G, at most 0.5; that for C22U C27G U28G U59C, at most 0.5.

For C22U U59C, the yeast fitness was 0.778. G23A C24G A40U A65U: the yeast fitness is at most 0.5. For the variant C24A A40U C49U C62A C66A, the yeast fitness is at most 0.5. The result for C22U A42C A57C reads at most 0.5; that for G23A C30A U64A, at most 0.5; that for C22U C33G G58C, 0.525. The result for C24A U26G A43C A70G reads at most 0.5.

In the case of C24A C27A U28A C55G, the yeast fitness is at most 0.5. With G23A A43U A65U, the yeast fitness was at most 0.5.

On to C22U A65G G68C, for which the yeast fitness is 0.534. With G23A U54A G67A, the yeast fitness was at most 0.5.

As to C24A A40C A69C, the yeast fitness was at most 0.5. As for C24G G50C A70G, the yeast fitness is at most 0.5. The result for G23A C30U C55G A57C C61A reads at most 0.5. For the variant C22U A40U A43U C46U C55U A65U, the yeast fitness is at most 0.5.

Consider C22U A40G, for which the yeast fitness is 0.834. The result for C24A G51A reads 0.53; that for G23A U26A G50C U53C, at most 0.5; that for C24A G39A, 0.66.

Turning to G23C A45U A65C, the yeast fitness is at most 0.5. On to G23A C49A U59C C62U A65U A70C, for which the yeast fitness was 0.524. The result for C22U C29U A40C reads 0.667; that for G23A A42U C61A, at most 0.5. The result for C22U G52C G68A reads at most 0.5.

Regarding C24A A43C A69U, the yeast fitness was at most 0.5. For the variant C24G C49U C55G G58A, the yeast fitness came to 0.764. The result for C22U C30U A37G reads 0.526; that for C22U A42G C55G A70U, 0.556; that for G23A A40G G41A A45U G51C, at most 0.5.

Turning to C22U U59A C61G, the yeast fitness is 0.547. The result for G23A G52A reads 0.546; that for C22U A45G, 0.747; that for C24G A37G U59A G67A, 0.548. Consider C24G G41A, for which the yeast fitness came out at 0.619. The result for C24G A42G C55G reads at most 0.5; that for C24G G38C, 0.566. The result for C22U C30U C33U A45C C66U reads at most 0.5; that for C22U C49G U53A, 0.558. In the case of G23A C27G C55G, the yeast fitness was at most 0.5. The result for C24G G48A reads 0.588; that for C24A A36U C55A C66U, at most 0.5.

In the case of C24A C60U C61G G67A, the yeast fitness was determined as 0.614.

On to G23A C30U U35C C62A, for which the yeast fitness was at most 0.5.

C24G G44A C46U U53C: the yeast fitness is at most 0.5. The result for C22U U28G A45G A65G reads at most 0.5. The result for C24G U26A G41C C66U reads 0.608; that for C24G C34G A43U, at most 0.5; that for C22U C30A C34U G38C, at most 0.5. The result for C22G U32A reads 0.71; that for C24G C31U C34U C49U A69C, at most 0.5; that for C24A G68C, 0.643. Turning to C24A U59G C62U, the yeast fitness was at most 0.5. In the case of G23C G38A, the yeast fitness was determined as 0.696. For G23C G51C, the yeast fitness is at most 0.5.

Turning to G23C U32A C61U, the yeast fitness was at most 0.5. The result for G23C C31U G48A C49U reads at most 0.5; that for C22U C24A A70U, at most 0.5.

For the variant C24G C33G A36C A37C G41A A42C A65U, the yeast fitness is at most 0.5. The result for G23C A42C A43C reads 0.575; that for C22U C24A A42G, at most 0.5. The result for C24G A40G A42G reads 0.54. The result for C24G U32C A42G reads 0.574; that for C24A U26G A43C G68C, at most 0.5.

Regarding C22G U32C U54A A65G, the yeast fitness was at most 0.5. The result for C24G G44A C46U U53C C62U reads at most 0.5; that for C22U C60U C61A, at most 0.5. With G23A C30G, the yeast fitness is 0.527. The result for C22G U47A G52A reads at most 0.5. The result for C24G A36U A42U C49G U53A G58A C60A reads at most 0.5. The result for C24G C29G G48A reads at most 0.5; that for C24G A45C C46G C60G A69U, at most 0.5. For C24G U35A A40C G52A C60A C61G, the yeast fitness was at most 0.5. The result for G23C C24A C30G A40U U47A G51C C66A A69U reads 0.525. The result for C22U C60G reads 0.688; that for C22U U47G, 0.611. The result for G23A C29G A45U C60G C61U reads 0.557; that for C22U A69C, 0.876; that for C22G U47A A70C, at most 0.5.

As to C24G A36U A65G, the yeast fitness is at most 0.5.

On to C22U A40U U47C, for which the yeast fitness stood at 0.544. The result for G23A U47C C55U A69C reads at most 0.5.

Consider C24A G52A, for which the yeast fitness turned out to be 0.752. As for C22U C34U G39A G44A G58C A65C, the yeast fitness is at most 0.5. The result for C24A G63C A69C reads 0.621; that for C24A C30U, 0.538.

For C22U C30A A40U A43U, the yeast fitness is at most 0.5. The result for G23C A42U reads 0.65; that for G23C U28G A42C G52C, at most 0.5. The result for G23A C30U U35C reads at most 0.5. On to G23C U53A A65U, for which the yeast fitness is at most 0.5.

With C24A U26A C55A C66U, the yeast fitness is at most 0.5. The result for C24A U26G G56C reads at most 0.5; that for C22U G48A A65U, 0.773; that for G23A C62U A65C, 0.582. Take G23U A43U C55G: the yeast fitness was at most 0.5. Take G23C C29G A43U G50A A65C: the yeast fitness amounted to 0.542.

C24G C30U C31G G50A: the yeast fitness is at most 0.5.

On to C22U U26A G67C, for which the yeast fitness was at most 0.5.
